OPRM1-OPRD1 inv – inverse agonists of human mu-delta opioid receptor heterodimerization; P35372+P41143; cell-based MOR-DOR heterodimer luminescence, inverse agonism; inhibition, % at 9.3 µM; 340,000 compounds, 0.21% hits; AID 504357; in the data active = inhibition above about 22%, passing the limit was not always enough;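 note: 0% = cells with DMSO and 100% = wells without cells with DMSO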
HTR5A inv ctr – inverse agonist of human HTR5A in OPRM1-OPRD1 counter-screen; HTR5A cell line, luminescence, inverse agonism; inhibition, % at 9.3 µM; 340,000 compounds, 0.083% hits; in the data active = inhibition mostly above about 23%, no sharp cut-off; inactive = mostly below about 18%;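 note: 0% = cells with DMSO and 100% = no-cell wells with DMSO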
HTR5A ag ctr – activates human HTR5A in OPRM1-OPRD1 agonist counter-screen; P47898; HTR5A agonist assay, luminescence, cell-based; activation, % at 9.3 µM; 340,000 compounds, 0.61% hits; AID 504692; in the data active = activation mostly above about 9.5%, no sharp cut-off; inactive = mostly below about 7.6%;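 note: 0% = cells with vehicle only and 100% = reference agonist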
Arr AP2 block – inhibitors of human beta-arrestin and AP2 interaction; FITC-arrestin peptide / GST-AP2 beads, flow cytometry; AP2 beta2 appendage carries R879A mutation; inhibition, % at 10 µM; 340,000 compounds, 0.31% hits; AID 504490;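 active = inhibition above a set limit, near 3 SD of compounds lacking own fluorescence, cut at about 54% in these data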;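 note: plate controls were DMSO wells for no effect and 5 µM unlabelled arrestin peptide for full effect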
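System: GST-AP2 R879A glutathione beads | Also added: FITC-arrestin peptide, 50 nM | Times: 12 min plus 1 h, RT | Signal: Bead flow cytometry, FITC channel | Buffer or medium: PBS with 0.05% Tween 20 and 0.1% BSA | Read-out basis: Percent drop in bead-associated FITC signal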
MOR-DOR ag – agonists of human mu-delta opioid receptor heterodimerization; P35372+P41143; cells, OPRM1-OPRD1 heterodimerization, luminescence; activation, % at 9.3 µM; 340,000 compounds, 0.3% hits; AID 504326; in the data active = activation above about 18%;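 note: 0% = vehicle-treated cells and 100% = reference agonist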
DAGLB inhibitor – blocks human DAGLB lipase activity; Q8NCG7; HEK293T DAGLB membrane lysate, EnzChek fluorogenic substrate; inhibition, % at 5.17 µM; 340,000 compounds, 0.059% hits; AID 504411; in the data active = inhibition above about 34%;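 note: 0% = enzyme with vehicle and 100% = wells lacking enzyme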
Target sequence (Q8NCG7 whole entry, looked up): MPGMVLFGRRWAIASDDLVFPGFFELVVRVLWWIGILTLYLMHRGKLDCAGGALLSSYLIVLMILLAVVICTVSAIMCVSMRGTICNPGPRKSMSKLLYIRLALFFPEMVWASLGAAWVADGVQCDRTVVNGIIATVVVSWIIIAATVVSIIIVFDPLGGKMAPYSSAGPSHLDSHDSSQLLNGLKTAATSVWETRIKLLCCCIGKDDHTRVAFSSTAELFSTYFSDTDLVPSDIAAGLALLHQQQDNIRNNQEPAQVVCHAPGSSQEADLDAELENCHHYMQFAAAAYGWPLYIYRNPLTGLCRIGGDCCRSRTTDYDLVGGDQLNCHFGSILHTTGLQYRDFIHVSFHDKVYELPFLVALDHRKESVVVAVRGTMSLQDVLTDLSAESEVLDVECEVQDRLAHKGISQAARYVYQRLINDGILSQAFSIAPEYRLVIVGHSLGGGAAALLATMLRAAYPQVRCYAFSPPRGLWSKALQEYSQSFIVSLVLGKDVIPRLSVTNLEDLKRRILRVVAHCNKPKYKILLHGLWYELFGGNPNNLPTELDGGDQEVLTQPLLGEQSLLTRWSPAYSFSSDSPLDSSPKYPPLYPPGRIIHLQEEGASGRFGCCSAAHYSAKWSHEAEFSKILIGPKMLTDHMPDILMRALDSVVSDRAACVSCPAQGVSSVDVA
* marks the source's active call; other numbers are inactive results. An excerpt weighted towards active compounds, which were near 1.4% of everything screened.

Results for Cc1nc(=O)c(-c2ccccc2)c(C)n1-c1ccccc1 ?
OPRM1-OPRD1 inv: 3; HTR5A inv ctr: 0; HTR5A ag ctr: 0; Arr AP2 block: 6; MOR-DOR ag: -1; DAGLB inhibitor: -2

How did O=C(NNC(=S)NC(=O)c1ccc(F)cc1)c1ccncc1 do in these assays?
OPRM1-OPRD1 inv: 24; HTR5A inv ctr: 0; HTR5A ag ctr: 0; Arr AP2 block: 0; MOR-DOR ag: -5; DAGLB inhibitor: 2

Results for Cc1c(Cl)cccc1NC(=O)CSc1nc(=O)n(CCCN2CCOCC2)c2c1CCCC2 ?
DAGLB inhibitor: 1

What do the screens show for `CCCN1CCC(=O)N([C@H](COc2ccccc2)Cc2ccccc2)CC1`?
OPRM1-OPRD1 inv: 3; HTR5A inv ctr: -1; HTR5A ag ctr: 3; Arr AP2 block: -1; MOR-DOR ag: 0; DAGLB inhibitor: 2

What do the screens show for `CC(C)Oc1ccc(CNC(=O)Cn2ccc3cc(S(=O)(=O)N4CCCC4)ccc32)cc1`?
OPRM1-OPRD1 inv: 4; HTR5A inv ctr: -31; HTR5A ag ctr: 8.3*; Arr AP2 block: -8; MOR-DOR ag: -1; DAGLB inhibitor: -4

What do the screens show for `O=C(O)C1CCN(S(=O)(=O)c2ccc3[nH]ccc3c2)CC1`?
DAGLB inhibitor: 0

How did O=C(CCNC(=O)c1ccccc1)NCc1ccccc1F do in these assays?
OPRM1-OPRD1 inv: -5; HTR5A inv ctr: -3; HTR5A ag ctr: 1; Arr AP2 block: 16; MOR-DOR ag: 1; DAGLB inhibitor: -1

Results for CCOC(=O)C1(Cc2ccccc2)CCCN(C(=O)COc2ccccc2OC)C1 (stereo unspecified) ?
DAGLB inhibitor: -10

How did N#Cc1c(-c2ccccc2)cc(-c2ccccc2)nc1SCc1nnc(-c2ccccc2)o1 do in these assays?
OPRM1-OPRD1 inv: -6; HTR5A inv ctr: 3; HTR5A ag ctr: 13*; Arr AP2 block: 6; MOR-DOR ag: 1; DAGLB inhibitor: 1

Results for CN(C)S(=O)(=O)c1ccc(C(=O)OCC(=O)N2CC3(C)CC2CC(C)(C)C3)cc1 (stereo unspecified) ?
OPRM1-OPRD1 inv: -2; HTR5A inv ctr: -31; HTR5A ag ctr: 13*; Arr AP2 block: -11; MOR-DOR ag: 1; DAGLB inhibitor: -3

How did Cc1cc(C)c2nc(-c3ccncc3)cc(C(=O)N3CCN(Cc4ccccc4Cl)CC3)c2c1 do in these assays?
OPRM1-OPRD1 inv: 1; HTR5A inv ctr: -10; HTR5A ag ctr: 13*; Arr AP2 block: 3; MOR-DOR ag: 0; DAGLB inhibitor: -6

Results for C/C(=N\NS(=O)(=O)c1ccc(Br)cc1)c1ccc2c(c1)OCO2 ?
OPRM1-OPRD1 inv: -3; HTR5A inv ctr: 1; HTR5A ag ctr: 7; Arr AP2 block: -2; MOR-DOR ag: 1; DAGLB inhibitor: -3

What do the screens show for `COC(=O)c1cccc(NC(=O)CCNC(=O)c2ccco2)c1`?
OPRM1-OPRD1 inv: -16; HTR5A inv ctr: -29; HTR5A ag ctr: 13*; Arr AP2 block: -2; MOR-DOR ag: 3; DAGLB inhibitor: -2

Results for COc1ccc(Cc2nnc(SCc3c(C)noc3C)n2C2CCCCC2)cc1OC ?
OPRM1-OPRD1 inv: -6; HTR5A inv ctr: -59; HTR5A ag ctr: 12*; Arr AP2 block: 7; MOR-DOR ag: 1; DAGLB inhibitor: -2

What do the screens show for `O=C(NN=C1CCCCCCC1)c1ccc(F)cc1`?
OPRM1-OPRD1 inv: -5; HTR5A inv ctr: -3; HTR5A ag ctr: 1; Arr AP2 block: 2; MOR-DOR ag: 1; DAGLB inhibitor: -3

How did CCN(CC)c1ccc(/C=N/NC(=O)c2nnn(-c3nonc3N)c2CN(C)C2CCCCC2)cc1 do in these assays?
DAGLB inhibitor: 3

How did O=C1C(=C(I)I)c2ccccc2-c2ccccc21 do in these assays?
OPRM1-OPRD1 inv: -202; HTR5A inv ctr: -35; HTR5A ag ctr: 9; Arr AP2 block: 16; MOR-DOR ag: 41*; DAGLB inhibitor: -18

Results for COc1ccc(CCNS(=O)(=O)c2ccc3c(c2)NC(=O)CS3)cc1OC ?
OPRM1-OPRD1 inv: 10; HTR5A inv ctr: 0; HTR5A ag ctr: 11*; Arr AP2 block: -8; MOR-DOR ag: -2; DAGLB inhibitor: 4

How did CC1CCCC/C1=N\NS(=O)(=O)c1ccc(Br)cc1 (stereo unspecified) do in these assays?
OPRM1-OPRD1 inv: -17; HTR5A inv ctr: -87; HTR5A ag ctr: 11*; Arr AP2 block: 7; MOR-DOR ag: 3; DAGLB inhibitor: -2

How did CCOC(=O)CNC(=O)CSc1nc2nc(C)c(Br)cc2[nH]1 do in these assays?
OPRM1-OPRD1 inv: -10; HTR5A inv ctr: 14; HTR5A ag ctr: 13*; Arr AP2 block: -8; MOR-DOR ag: 2; DAGLB inhibitor: -1

Results for N#C/C(=C/c1cccc(O)c1)C(=O)NCc1ccc(Cl)cc1 ?
OPRM1-OPRD1 inv: -14; HTR5A inv ctr: -2; HTR5A ag ctr: 3; Arr AP2 block: 5; MOR-DOR ag: 2; DAGLB inhibitor: -2

Results for CCN1CCCC1CNCc1cc(OC)c(OC)c(OC)c1 (stereo unspecified) ?
OPRM1-OPRD1 inv: -1; HTR5A inv ctr: -53; HTR5A ag ctr: 7; Arr AP2 block: -2; MOR-DOR ag: 0; DAGLB inhibitor: 0

Results for O=C(CSc1nc2c([nH]c3ccccc32)c(=O)n1-c1ccccc1F)NCC1CCCO1 (stereo unspecified) ?
OPRM1-OPRD1 inv: 63*; HTR5A inv ctr: 60*; HTR5A ag ctr: -18; Arr AP2 block: 27; MOR-DOR ag: -12; DAGLB inhibitor: 2

What do the screens show for `O=C(Nc1ccc(COc2ccccc2)cc1)Oc1ccccc1N1CCOCC1`?
OPRM1-OPRD1 inv: 3; HTR5A inv ctr: 10; HTR5A ag ctr: -1; Arr AP2 block: -2; MOR-DOR ag: -1; DAGLB inhibitor: 0

What do the screens show for `N/C(Cc1ccc(Cl)cc1)=N\OC(=O)c1ccc2ccccc2c1`?
OPRM1-OPRD1 inv: -160; HTR5A inv ctr: -81; HTR5A ag ctr: 34*; Arr AP2 block: 0; MOR-DOR ag: 27*; DAGLB inhibitor: -24

What do the screens show for `NS(=O)(=O)c1ccc(S(=O)(=O)N2CCCC(c3ccccc3)C2)cc1` (stereo unspecified)?
DAGLB inhibitor: -3

What do the screens show for `CN(C)S(=O)(=O)c1ccc(Cl)c(NC(=O)CSc2nc3c(cc2C#N)C(=O)CC(C)(C)C3)c1`?
OPRM1-OPRD1 inv: 5; HTR5A inv ctr: -1; HTR5A ag ctr: 6; Arr AP2 block: -1; MOR-DOR ag: -1; DAGLB inhibitor: -6

Results for c1ccc2cc(C3OCC4(CCCC4)CO3)ccc2c1 ?
DAGLB inhibitor: -13

What do the screens show for `CCCN(CC(=O)Nc1ccccc1C)C(=O)/C=C/c1ccc(OC)c(OC)c1`?
DAGLB inhibitor: -1
